PMC2909360 (Molecular microbiology, 2010)

Legend:
[1] = target: purified bovine cathepsin B (Bos taurus, UniProt P07688); experiment: Inhibition of cathepsin B, fluorogenic substrate assay; format: biochemical
Procedure, shortened: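 Pre-incubated 10 min at room temperature with increasing inhibitor concentrations, then Z-Leu-Arg-AMC added (0.25 mM final) at 30°C. Linear hydrolysis rate read for 20 min (ex 365/em 450 nm). Triplicates, mean ± SEM. IC50 from activity loss.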

[2] = test system: calpain; experiment: Inhibition of calpain; format: biochemical; conditions: data not shown

- inhibition of cathepsin B (in words) [1]: targets also cathepsin B
Compound: CC(C)C[C@H](NC(=O)N1CCOCC1)C(=O)N[C@H](/C=C/S(=O)(=O)c1ccccc1)CCc1ccccc1 [LHVS, Morpholinurea-leucine-homophenylalanine-vinylsulfone-phenyl, reference compound]
- inhibition of calpain (in words) [2]: targets
